Laboratory results published in ChEMBL document CHEMBL1138222, “9-Benzylidene-naphtho[2,3-b]thiophen-4-ones as novel antimicrotubule agents-synthesis, antiproliferative activity, and inhibition of tubulin polymerization” (J Med Chem, 2006).
Values belong to the compound of their own block, whether it stands above or below them.

Assays:
MDR = experiment: Antiproliferative activity against LT12 MDR cells by XTT assay after 48 hrs; type: functional, cell-based; details: Rattus norvegicus
How it was run: (§1)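 Tumour cell lines were seeded at 1 × 10^3 to 8 × 10^4 cells/well for logarithmic growth and exposed to a concentration series for 48 h. Proliferation was read as cellular metabolic activity by XTT. IC50 came from dose-response curves by nonlinear regression, with at least two replicates.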

L1210 = experiment: Antiproliferative activity against L1210 VCR cells by XTT assay after 48 hrs; type: functional, cell-based; details: Mus musculus, L1210, 48 h; how it was run: as §1
P388 [1] = experiment: Antiproliferative activity against P388 cells by XTT assay after 48 hrs; type: functional, cell-based; details: Mus musculus, P388, 48 h; how it was run: as §1
P388 [2] = experiment: Antiproliferative activity against P388 ADR cells by XTT assay after 48 hrs; type: functional, cell-based; details: Mus musculus, P388, 48 h; how it was run: as §1
cells = details: Rattus norvegicus, LT12, 48 h
[3] = Cell cycle arrest in KB/HeLa cells by accumulation at S phase at 31.6 nM; type: functional, cell-based; details: Homo sapiens
How it was run: (§2)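 Subconfluent KB/HeLa cells were treated with a concentration series for 24 h at 37 °C, then detached and fixed in 70% ethanol. DNA was stained with propidium iodide alongside RNase digestion and measured by flow cytometry. Phase fractions came from cell-cycle modelling software, and IC50 from nonlinear regression.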

[4] = Cell cycle arrest in KB/HeLa cells by accumulation at S phase at 100 nM; type: functional, cell-based; details: Homo sapiens; how it was run: as §2
[5] = Cell cycle arrest in KB/HeLa cells by accumulation at S phase at 316 nM; type: functional, cell-based; details: Homo sapiens; how it was run: as §2
[6] = Cell cycle arrest in KB/HeLa cells by accumulation at G2/M phase at 1 nM; type: functional, cell-based; details: Homo sapiens; how it was run: as §2
[7] = Cell cycle arrest in KB/HeLa cells by accumulation at G2/M phase at 3.16 nM; type: functional, cell-based; details: Homo sapiens
[8] = Cell cycle arrest in KB/HeLa cells by accumulation at G2/M phase at 10 nM; type: functional, cell-based; details: Homo sapiens; how it was run: as §2
[9] = Cell cycle arrest in KB/HeLa cells by accumulation at G2/M phase at 31.6 nM; type: functional, cell-based; details: Homo sapiens; how it was run: as §2
[10] = Cell cycle arrest in KB/HeLa cells by accumulation at G2/M phase at 100 nM; type: functional, cell-based; details: Homo sapiens; how it was run: as §2
[11] = Cell cycle arrest in KB/HeLa cells by accumulation at G2/M phase at 316 nM; type: functional, cell-based; details: Homo sapiens; how it was run: as §2
[12] = Cell cycle arrest in KB/HeLa cells by accumulation at G1 phase at 1 nM; type: functional, cell-based; details: Homo sapiens; how it was run: as §2
[13] = Cell cycle arrest in KB/HeLa cells by accumulation at G1 phase at 3.16 nM; type: functional, cell-based; details: Homo sapiens; how it was run: as §2
[14] = Cell cycle arrest in KB/HeLa cells by accumulation at G1 phase at 10 nM; type: functional, cell-based; details: Homo sapiens; how it was run: as §2
[15] = Cell cycle arrest in KB/HeLa cells by accumulation at G1 phase at 31.6 nM; type: functional, cell-based; details: Homo sapiens; how it was run: as §2
[16] = Cell cycle arrest in KB/HeLa cells by accumulation at G1 phase at 100 nM; type: functional, cell-based; details: Homo sapiens; how it was run: as §2
[17] = Cell cycle arrest in KB/HeLa cells by accumulation at G1 phase at 316 nM; type: functional, cell-based; details: Homo sapiens; how it was run: as §2
[18] = Cell cycle arrest in KB/HeLa cells by accumulation at G2/M phase; type: functional, cell-based; details: Homo sapiens; how it was run: as §2
[19] = Antiproliferative activity against KB/HeLa cells by XTT assay after 48 hrs; type: functional, cell-based; details: Homo sapiens; how it was run: as §1
RKO = experiment: Antiproliferative activity against RKO cells with ectopic-induced p27kip1-expression by XTT assay after 48 hrs; type: functional, cell-based; details: Homo sapiens
How it was run: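 RKO colon adenocarcinoma cells carry an ecdysone-inducible p27kip1 vector. On day 1 they were plated with 3 µM ponasterone A (induced, 2 × 10^4 cells/well) or without it (not induced, 6 × 10^3 cells/well) and held 24 h at 37 °C. Compound or DMSO control was then added for 48 h at 37 °C, followed by a standard XTT read-out.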

[20] = Cell cycle arrest in KB/HeLa cells by accumulation at S phase at 1 nM; type: functional, cell-based; details: Homo sapiens; how it was run: as §2
[21] = Cell cycle arrest in KB/HeLa cells by accumulation at S phase at 3.16 nM; type: functional, cell-based; details: Homo sapiens; how it was run: as §2
[22] = Cell cycle arrest in KB/HeLa cells by accumulation at S phase at 10 nM; type: functional, cell-based; details: Homo sapiens; how it was run: as §2

IC50 (L1210): > 5000 nM
IC50 (P388 [1]): 10 nM
IC50 (P388 [2]): 1100 nM
IC50 (cells): 1 nM
Structure (SMILES): CC[C@]1(O)C[C@@H]2CN(CCc3c([nH]c4ccccc34)[C@@](C(=O)OC)(c3cc4c(cc3OC)N(C)[C@H]3[C@@](O)(C(N)=O)[C@H](O)[C@]5(CC)C=CCN6CC[C@]43[C@@H]65)C2)C1 [VINDESINE]
IC50 (MDR): 260 nM

EC50 [18]: 49 nM
IC50 (L1210): > 5000 nM
IC50 (P388 [1]): 40 nM
IC50 (P388 [2]): > 5000 nM
Structure (SMILES): CC(=O)O[C@H]1C(=O)[C@@]2(C)[C@H]([C@H](OC(=O)c3ccccc3)[C@]3(O)C[C@H](OC(=O)[C@H](O)[C@@H](NC(=O)c4ccccc4)c4ccccc4)C(C)=C1C3(C)C)[C@]1(OC(C)=O)CO[C@@H]1C[C@@H]2O [PACLITAXEL]
Activity [3]: 49.9%
Activity [4]: 11%
Activity [5]: 8.9%
Activity [6]: 10.1%
Activity [7]: 9.4%
Activity [8]: 8.5%
Activity [9]: 19%
Activity [10]: 87.8%
Activity [11]: 90.8%
Activity [12]: 63.2%
Activity [13]: 63.6%
Activity [14]: 64.8%
Activity [15]: 31.1%
Activity [16]: 1.2%
Activity [17]: 0.3%
IC50 [19]: 10 nM
IC50 (RKO): > 3000 nM
IC50 (MDR): 400 nM
Activity [20]: 26.7%
Activity [21]: 27%
Activity [22]: 26.6%
